B4: CarS antirepressor (natural protein, Myxococcus xanthus, UniProt Q06911 1-111, looked up)
chain: MIQDPSLIICHDVDGAPVRIGAKVKVVPHSEDGTISQRFLGQTGIVVGLVFDDPATQYPDDPLIQVLVEGLGEDLFFPEELELAPEWARNRIAQHRQAVRTGGRSSLERLP
B6: CarANt, N-terminal DNA-binding domain of CarA (domain or fragment, Myxococcus xanthus)
chain: MTLRIRTIARMTGIREATLRAWERRYGFPRPLRSEGNNYRVYSREEVEAVRRVARLIQEEGLSVSEAIAQVKTEPPRE

The target in data set [1] is T1, CarS (Myxococcus xanthus, UniProt Q06911).
T1 sequence (Q06911 1-111): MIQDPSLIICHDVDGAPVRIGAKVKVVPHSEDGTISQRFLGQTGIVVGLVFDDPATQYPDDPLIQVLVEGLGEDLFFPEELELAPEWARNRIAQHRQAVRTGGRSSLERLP
As to the kind of experiment: ITC titration with CarS. The format is binding. In general terms: ITC needs no label: the signal is the heat of the interaction.

In data set [2] the target is T1, CarS. To be noted: cited from earlier work.
Data set [3] deals with P01, CarA α2 peptide (α2 segment plus the subsequent eight C-terminal residues) (Myxococcus xanthus). As to the kind of experiment: ITC.
The target in data set [4] is P02, CarA α2 peptide (α2 only) (Myxococcus xanthus). Description: ITC.
Data set [5] has as its target P01, CarA α2 peptide (α2 segment plus the subsequent eight C-terminal residues) (Myxococcus xanthus). Description: ITC. This is another data set of the same source.
Data set [6] shares this target. As to the kind of experiment: ITC. The source holds these as a separate data set.
In data set [7] the test system is CarA or CarH N-terminal domain. The conditions noted are these: cited from earlier work.
Data set [8] has as its target P01, CarA α2 peptide (α2 segment plus the subsequent eight C-terminal residues) (Myxococcus xanthus). As to the kind of experiment: ITC. This is another data set of the same source.
Data set [9] has as its target CHP01, CarHNt peptide equivalent to P01 (Myxococcus xanthus). As to the kind of experiment: ITC.
The target in data set [10] is B6. Description: ITC.
Data set [11] in a line: Analytical gel filtration of pure proteins. It counts as physicochemical. To be noted: Superdex200, 50 mM phosphate pH 7.5, 2 mM β-mercaptoethanol. In a few lines: (§1)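 Superdex200 analytical size-exclusion HPLC in 50 mM phosphate pH 7.5, 2 mM β-mercaptoethanol and the required NaCl. Samples were 10–50 µM pure protein, or CarNt or CarHNt mixed with CarS or variant at equivalent concentrations. Flow was 0.4 ml/min with detection at 280, 235 and 220 nm. Peak fractions were identified by SDS–PAGE. Mr was taken from elution volume via log Mr = 7.64 – 0.209 Ve.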

Data set [12] relates to CarANt. As to the kind of experiment: Analytical gel filtration, complex formation with CarANt. The format is binding, Myxococcus xanthus. A digest of the protocol: as §1
Background: In gel filtration, larger molecules generally elute earlier.

In data set [13] the test system is CarA. As to the kind of experiment: Yeast two-hybrid interaction with CarA. To be noted: 30°C. The format is cell-based, Myxococcus xanthus. A digest of the protocol: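 Yeast EGY48 carrying lacZ reporter pSH18-34 was cotransformed (lithium acetate) with LexA–CarA and B42–CarS or variant fusions. Equal-density cultures were spotted on galactose or glucose (basal fusion expression) plates with leucine, grown 1 day at 30°C, then overlaid with X-Gal agarose for 2–3 h (Gal) or ≥7 h (Glu). Interaction was scored by blue colour; single-hybrid cells served as controls.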

Data set [14] concerns the target B4. As to the kind of experiment: ITC.
Data set [15] concerns the target T1, CarS. Description: Analytical gel filtration, complex formation with CarS. The format is binding. The conditions noted are these: Superdex200, pH 7.5, mixture with CarS. In a few lines: as §1

Like-named read-outs stand apart in the source and are kept apart here.

In general, Kd refers to the free concentration of one partner at which half of the binding sites on the other are occupied at equilibrium, for simple one-to-one binding. For the molecule Ac-GVRVELIRAWERRYGVLTPRRTP-NH2 [CHP01], in [1], the Kd was 690 ± 140 nM. In data set [1] (ITC with CarS, pH 7.5), the “ITC heat change / binding” value is “bind tightly to CarS, but with a KD somewhat higher than for P01”. Also, the “N (binding stoichiometry)” value in data set [1] (ITC, CarS, 25 °C, pH 7.5, 100 mM NaCl, 50 mM phosphate, 2 mM β-mercaptoethanol, 0.05% sodium azide, 20 µM CarANt or peptide titrated with 0.22 mM CarS, average of at least two independent titrations) turned out to be 0.91 ± 0.01. In addition, the ΔH in data set [1] (ITC, CarS, 25 °C, pH 7.5, 100 mM NaCl, 50 mM phosphate, average of at least two independent titrations) is listed as −7.15 ± 0.17 kcalmol^−1.

B1: CarA R15 to A: CarA with R15 mutated to A (ref 10) (protein, UniProt Q50899 1-288, looked up, variant R15A)
HTH-type transcriptional …: MTLRIRTIARMTGIAEATLRAWERRYGFPRPLRSEGNNYRVYSREEVEAVRRVARLIQEEGLSVSEAIAQVKTEPPREQPEAERLRERFWSSVGALEGDEVTRVLDDAQTVMDVEAYCDGFLLPLLREMGVRLDVAREHLASALIRQRLRQVYDALSPAPAGPRALLACPSGDHHEGGLLVLGIHLKRKGWRVTMLGADTPAAALQGACVQVRPDVVALSFVRARAPEEFASVLEDALRACAPFPVVVGGLGAREHLKAIFSLGAQYAESSEELVAIWNQVRNAQNRP
As to B1, the “Interaction of CarA variant with CarS” value in data set [2] is listed as “CarS-binding was not impaired”.

B2: R20′ to A: CarA with R20 mutated to A (ref 10) (protein, UniProt Q50899 1-288, looked up, variant R20A)
HTH-type transcriptional …: MTLRIRTIARMTGIREATLAAWERRYGFPRPLRSEGNNYRVYSREEVEAVRRVARLIQEEGLSVSEAIAQVKTEPPREQPEAERLRERFWSSVGALEGDEVTRVLDDAQTVMDVEAYCDGFLLPLLREMGVRLDVAREHLASALIRQRLRQVYDALSPAPAGPRALLACPSGDHHEGGLLVLGIHLKRKGWRVTMLGADTPAAALQGACVQVRPDVVALSFVRARAPEEFASVLEDALRACAPFPVVVGGLGAREHLKAIFSLGAQYAESSEELVAIWNQVRNAQNRP
With B2, the “Interaction of CarA variant with CarS” value in [2] was “no apparent impairment in interactions with CarS”.

B3: CarS1, functional truncated form of CarS (lacking the last 25 residues) (domain or fragment)
chain: MIQDPSLIICHDVDGAPVRIGAKVKVVPHSEDGTISQRFLGQTGIVVGLVFDDPATQYPDDPLIQVLVEGLGEDLFFPEELELAPE
A word on the stoichiometry N: it is a count of units in the complex or per binding partner. As for B3, the Kd turned out to be 150 nM in data set [3]; 490 nM in [4]; 200 nM in [5]; 175 nM in [6]; 270 nM in data set [8]. For the same molecule, the dH is -8.46 kcalmol^−1 in [3]; -7.6 kcalmol^−1 in data set [4]; -10.9 kcalmol^−1 in [5]; -5.7 kcalmol^−1 in [6]; -14.4 kcalmol^−1 in data set [8]. Besides, the stoichiometry N in data set [3] is 0.92; in [4], 0.97; in data set [5], 0.89; in data set [6] it was 0.93; in data set [8], 0.89. The Complex formation stoichiometry entry in data set [7] is “forms a 1:1 complex”.
Consider B4, for which the Kd in [9] was 690 nM; in data set [3] it was 150 nM; in data set [4], 300 nM. In addition, the dH in [9] was -7.15 kcalmol^−1; in data set [3], -11.7 kcalmol^−1; in data set [4], -12 kcalmol^−1; in [10], -9.24 ± 0.02 kcalmol^−1. Also, the stoichiometry N in data set [9] was found to be 0.91; in data set [3], 0.93; in [4], 1.07; in [10], 0.94 ± 0.01.

B5: CarS: antirepressor of Myxococcus xanthus (protein)
chain: MIQDPSLIICHDVDGAPVRIGAKVKVVPHSEDGTISQRFLGQTGIVVGLVFDDPATQYPDDPLIQVLVEGLGEDLFFPEELELAPEWARNRIAQHRQAVRTGGRSSLERLP
modifications: left off: H6, end not stated, cleaved
As to B5, the “Apparent Mr of pure protein” value in [11] was determined as 15.1 ± 0.8 kDa. Moreover, the “Apparent Mr of complex/peak in mixture with CarANt” value in data set [12] (Superdex200, 50 mM phosphate pH 7.5, 2 mM β-mercaptoethanol, mixture with CarANt) was 30 ± 2 kDa. Also, the “Complex formation with CarANt” value in data set [12] (Superdex200, pH 7.5, mixture with CarANt) was “formed a stable 1:1 complex”. In addition, in data set [13] (galactose plates, X-gal overlay), the “Two-hybrid blue color, galactose plates” value is listed as “turned blue within two hours”. Moreover, the “Two-hybrid blue color, glucose plates” value in data set [13] (glucose plates (basal B42-fusion expression), X-gal 7–24 h) is given as “blue color”.
As to B6, binding in [14] was characterised by a dissociation constant (Kd) of 12 ± 3 nM.

B7: CarHNt: CarH N-terminal DNA-binding domain (protein)
chain: MAERTYRINIAAELAGVRVELIRAWERRYGVLTPRRTPAGYRAYTDRDVAVLKQLKRLTDEGVAISEAAKLLPQLMEGLE
modifications: left off: H6, end not stated, cleaved
As to B7, in [15], the “Apparent Mr of complex with CarS” value was “≈ 35 kDa” and the “Complex formation with CarS” value is given as “forms a 1:1 complex”.

The record behind these values is PMC2926617 (Nucleic Acids Research, 2010).
